# Reference: article PMC6170741 (Investigational new drugs, 2018)
# pKi: −log10 of the molar value.
# How the values were obtained:
# [1] = system: patients with solid tumors; experiment: Phase I safety and tolerability; assay type: in vivo
# [2] = Single dose plasma pharmacokinetics in patients; assay type: in vivo, human; conditions: for Tmax: human, plasma, po, across all doses and regimens
# In short: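 Fasted patients took one oral capsule dose (Cycle 0) before repeat dosing began. Drug was quantified by liquid-liquid extraction and HPLC-MS/MS (range 1–1000 ng/mL; LLOQ 1.00 ng/mL). Non-compartmental analysis gave AUC(0–24) and Cmax, and variability was expressed as CV%.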
# [3] = Repeat dose plasma pharmacokinetics in patients; assay type: in vivo, human
# In short: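 Fasted patients took oral capsules once daily. Steady-state plasma was sampled up to 24 h post-dose on day 8 (10 and 20 mg cohorts), day 15 (40–150 mg cohorts), day 7 (7-on/7-off) or day 22 (t.i.w.). Dose-reduced patients were sampled at the new dose. Drug was measured by liquid-liquid extraction and HPLC-MS/MS (validated 1–1000 ng/mL; LLOQ 1.00 ng/mL). Parameters were derived non-compartmentally.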
# [4] = system: patients with solid tumors; experiment: Clinical activity; assay type: in vivo, human
# [5] = system: blood glucose and insulin levels; experiment: Pharmacodynamics: insulin after standardized meal, 1,5-anhydroglucitol; assay type: in vivo, human
# AKT1 = conditions: read-out: AKT1 Ki*; cited from earlier work
# AKT3 = conditions: read-out: AKT3 Ki*; cited from earlier work
# [6] = any cause, all cohorts, N = 77, CTCAE v3.0
# [7] = 75 mg, continuous daily regimen
# [8] = repeat dose, 75 mg, continuous daily regimen
structure (smiles),measurement,setting,value
Cn1ncc(Cl)c1-c1cc(C(=O)N[C@H](CN)Cc2ccc(F)c(F)c2)oc1Cl [GSK2141795],DLTs,[1]; 75 mg qd 7-on/7-off cohort,No DLTs
same,DLTs,[1]; 75 mg t.i.w. cohort,No DLTs
same,DLTs,[1]; 100 mg qd 7-on/7-off cohort,"Two DLTs, grade 3 hyperglycemia and grade 3 rash"
same,DLTs,[1]; 100 mg qd cohort (exceeded the MTD),"two DLTs, including grade 1 stomatitis that did not resolve, leading to a treatment delay of >14 days, as well as grade 4 hypoglycemia"
same,DLTs,[1]; 100 mg t.i.w. cohort,No DLTs
same,DLTs,[1]; 150 mg qd cohort (exceeded the MTD),two DLTs of grade 3 hyperglycemia
same,maximum tolerated dose (MTD),[1]; 7-on/7-off schedule,75 mg
same,"hyperglycemia, patients",[1]; all cohorts,22%
same,"rash, patients",[1]; all cohorts,22%
same,patients with DLTs,"[1]; all cohorts, cycle 1",7 patients
same,"Abdominal pain, Grade 1",[1]; [6],13 (17) n (%)
same,"Abdominal pain, Grade 2",[1]; [6],4 (5) n (%)
same,"Abdominal pain, Grade 3",[1]; [6],3 (4) n (%)
same,"Abdominal pain, Grade 4",[1]; [6],0 n (%)
same,"Abdominal pain, Total",[1]; [6],20 (26) n (%)
same,"Back pain, Grade 1",[1]; [6],11 (14) n (%)
same,"Back pain, Grade 2",[1]; [6],3 (4) n (%)
same,"Back pain, Grade 3",[1]; [6],1 (1) n (%)
same,"Back pain, Grade 4",[1]; [6],0 n (%)
same,"Back pain, Total",[1]; [6],15 (19) n (%)
same,"Constipation, Grade 1",[1]; [6],14 (18) n (%)
same,"Constipation, Grade 2",[1]; [6],3 (4) n (%)
same,"Constipation, Grade 3",[1]; [6],0 n (%)
same,"Constipation, Grade 4",[1]; [6],0 n (%)
same,"Constipation, Total",[1]; [6],17 (22) n (%)
same,"Cough, Grade 1",[1]; [6],9 (12) n (%)
same,"Cough, Grade 2",[1]; [6],0 n (%)
same,"Cough, Grade 3",[1]; [6],0 n (%)
same,"Cough, Grade 4",[1]; [6],0 n (%)
same,"Cough, Total",[1]; [6],9 (12) n (%)
same,"Decreased appetite, Grade 1",[1]; [6],23 (30) n (%)
same,"Decreased appetite, Grade 2",[1]; [6],6 (8) n (%)
same,"Decreased appetite, Grade 3",[1]; [6],0 n (%)
same,"Decreased appetite, Grade 4",[1]; [6],1 (1) n (%)
same,"Decreased appetite, Total",[1]; [6],30 (39) n (%)
same,"Diarrhea, Grade 1",[1]; [6],33 (43) n (%)
same,"Diarrhea, Grade 2",[1]; [6],13 (17) n (%)
same,"Diarrhea, Grade 3",[1]; [6],3 (4) n (%)
same,"Diarrhea, Grade 4",[1]; [6],0 n (%)
same,"Diarrhea, Total",[1]; [6],49 (64) n (%)
same,"Dizziness, Grade 1",[1]; [6],12 (16) n (%)
same,"Dizziness, Grade 2",[1]; [6],0 n (%)
same,"Dizziness, Grade 3",[1]; [6],0 n (%)
same,"Dizziness, Grade 4",[1]; [6],0 n (%)
same,"Dizziness, Total",[1]; [6],12 (16) n (%)
same,"Dysgeusia, Grade 1",[1]; [6],7 (9) n (%)
same,"Dysgeusia, Grade 2",[1]; [6],1 (1) n (%)
same,"Dysgeusia, Grade 3",[1]; [6],0 n (%)
same,"Dysgeusia, Grade 4",[1]; [6],0 n (%)
same,"Dysgeusia, Total",[1]; [6],8 (10) n (%)
same,"Dyspnea, Grade 1",[1]; [6],10 (13) n (%)
same,"Dyspnea, Grade 2",[1]; [6],3 (4) n (%)
same,"Dyspnea, Grade 3",[1]; [6],2 (3) n (%)
same,"Dyspnea, Grade 4",[1]; [6],0 n (%)
same,"Dyspnea, Total",[1]; [6],15 (19) n (%)
same,"Fatigue, Grade 1",[1]; [6],21 (27) n (%)
same,"Fatigue, Grade 2",[1]; [6],16 (21) n (%)
same,"Fatigue, Grade 3",[1]; [6],0 n (%)
same,"Fatigue, Grade 4",[1]; [6],1 (1) n (%)
same,"Fatigue, Total",[1]; [6],38 (49) n (%)
same,"Headache, Grade 1",[1]; [6],7 (9) n (%)
same,"Headache, Grade 2",[1]; [6],0 n (%)
same,"Headache, Grade 3",[1]; [6],1 (1) n (%)
same,"Headache, Grade 4",[1]; [6],1 (1) n (%)
same,"Headache, Total",[1]; [6],9 (12) n (%)
same,"Hyperglycemia, Grade 1",[1]; [6],2 (3) n (%)
same,"Hyperglycemia, Grade 2",[1]; [6],9 (12) n (%)
same,"Hyperglycemia, Grade 3",[1]; [6],5 (6) n (%)
same,"Hyperglycemia, Grade 4",[1]; [6],1 (1) n (%)
same,"Hyperglycemia, Total",[1]; [6],17 (22) n (%)
same,"Mucosal inflammation, Grade 1",[1]; [6],7 (9) n (%)
same,"Mucosal inflammation, Grade 2",[1]; [6],1 (1) n (%)
same,"Mucosal inflammation, Grade 3",[1]; [6],0 n (%)
same,"Mucosal inflammation, Grade 4",[1]; [6],0 n (%)
same,"Mucosal inflammation, Total",[1]; [6],8 (10) n (%)
same,"Nausea, Grade 1",[1]; [6],42 (55) n (%)
same,"Nausea, Grade 2",[1]; [6],4 (5) n (%)
same,"Nausea, Grade 3",[1]; [6],1 (1) n (%)
same,"Nausea, Grade 4",[1]; [6],0 n (%)
same,"Nausea, Total",[1]; [6],47 (61) n (%)
same,"Peripheral edema, Grade 1",[1]; [6],9 (12) n (%)
same,"Peripheral edema, Grade 2",[1]; [6],0 n (%)
same,"Peripheral edema, Grade 3",[1]; [6],0 n (%)
same,"Peripheral edema, Grade 4",[1]; [6],0 n (%)
same,"Peripheral edema, Total",[1]; [6],9 (12) n (%)
same,"Pyrexia, Grade 1",[1]; [6],10 (13) n (%)
same,"Pyrexia, Grade 2",[1]; [6],2 (3) n (%)
same,"Pyrexia, Grade 3",[1]; [6],0 n (%)
same,"Pyrexia, Grade 4",[1]; [6],0 n (%)
same,"Pyrexia, Total",[1]; [6],12 (16) n (%)
same,"Rash, Grade 1",[1]; [6],8 (10) n (%)
same,"Rash, Grade 2",[1]; [6],8 (10) n (%)
same,"Rash, Grade 3",[1]; [6],1 (1) n (%)
same,"Rash, Grade 4",[1]; [6],0 n (%)
same,"Rash, Total",[1]; [6],17 (22) n (%)
same,"Urinary tract infection, Grade 1",[1]; [6],6 (8) n (%)
same,"Urinary tract infection, Grade 2",[1]; [6],6 (8) n (%)
same,"Urinary tract infection, Grade 3",[1]; [6],0 n (%)
same,"Urinary tract infection, Grade 4",[1]; [6],0 n (%)
same,"Urinary tract infection, Total",[1]; [6],12 (16) n (%)
same,"Vomiting, Grade 1",[1]; [6],29 (38) n (%)
same,"Vomiting, Grade 2",[1]; [6],3 (4) n (%)
same,"Vomiting, Grade 3",[1]; [6],1 (1) n (%)
same,"Vomiting, Grade 4",[1]; [6],0 n (%)
same,"Vomiting, Total",[1]; [6],33 (43) n (%)
same,"Weight decreased, Grade 1",[1]; [6],12 (16) n (%)
same,"Weight decreased, Grade 2",[1]; [6],5 (6) n (%)
same,"Weight decreased, Grade 3",[1]; [6],0 n (%)
same,"Weight decreased, Grade 4",[1]; [6],0 n (%)
same,"Weight decreased, Total",[1]; [6],17 (22) n (%)
same,dose reductions for diarrhea,[1]; at the RP2D,2 patients
same,dose reductions for rash,[1]; at the RP2D,3 patients
same,grade 3 hyperglycemia,"[1]; at the RP2D (75 mg qd), % of patients",4%
same,patients withdrawn as a result of an AE,"[1]; of 77 enrolled (17%), at study completion",13 patients
same,recommended phase II dose (RP2D),"[1]; once-daily dosing, oral",75 mg
same,maximum tolerated dose (MTD),[1]; qd dosing,75 mg
same,"mean variability (CV%) in exposure, AUC(0–24)",[2]; [7],37%
same,"mean variability (CV%) in exposure, Cmax",[2]; [7],62%
same,Tmax,"[2]; Tmax, majority",2 to 4 h
same,Tmax,[2]; median time to maximal concentration (Tmax),3 to 8 h
same,time to reach steady-state,[3]; continuous qd dosing,approximately 14 days
same,concentration at 24 h,"[3]; human, plasma, oral, 20 mg, C24, repeat dose 20 mg once daily (n = 1), day 8",42.1 ng/mL
same,Cmax,"[3]; human, plasma, oral, 20 mg, Cmax, repeat dose 20 mg once daily (n = 1), day 8",90.3 ng/mL
same,Tmax,"[3]; human, plasma, oral, 20 mg, Tmax, repeat dose 20 mg once daily (n = 1), day 8",3 h
same,Tmax,"[3]; human, plasma, oral, median Tmax, repeat dose, generally",2 to 4 h
same,"CV% in exposure, AUC(0–24)",[3]; [8],52%
same,"CV% in exposure, Cmax",[3]; [8],50%
same,endometrial cancer patients with stable disease (SD) on therapy for more than 6 months,[4]; 75 mg qd,4 patients
same,prostate cancer patients with stable disease (SD) on therapy for more than 6 months,[4]; 75 mg qd,3 patients
same,partial responses (PRs),[4]; RP2D 75 mg qd,two partial responses
same,patients withdrawn due to disease progression,"[4]; of 77 enrolled (68%), at study completion",52 patients
same,"insulin levels following a standardized meal, day 15 compared with screening","[5]; 5 patients with matched insulin samples, cycle 1 day 15",Three of the five patients had two-fold greater insulin levels
same,"association of decreased 1,5-AG with GSK2141795 concentrations","[5]; screening vs steady state, linear regression",this association was not consistent across the study or across tumor types
same,pKi,AKT1,10.18
same,pKi,AKT3,8.82
